Active and inactive are the calls of the source. The calls are words filed in the database; no cut-off is given here.
Experiments:
Plasmodium falciparum [1] = test: Antiplasmodial activity against Plasmodium falciparum K1 assessed as [3H]-hypoxanthine incorporation after 48 hrs by liquid scintillation counting analysis; assay type: functional, organism-based
Liver microsomes = test: Half life in human liver microsomes by UV-HPLC analysis; assay type: ADME, Microsome
In short: (§1)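 Substrate at 10 μM with 0.5 mg/ml pooled human or mouse liver microsomes, 0.5% DMSO, in 100 mM phosphate pH 7.4 with 3.3 mM MgCl2. After 5-min pre-equilibration at 37°C, 1 mM β-NADPH is added; triplicates.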

[2] = tested on: Trypanosoma brucei rhodesiense; test: Antitrypanosomal activity against Trypanosoma brucei rhodesiense STIB900 assessed as parasite growth inhibition after 70 hrs by Alamar blue assay; assay type: functional, organism-based; details: STIB900, 70 h
L6 = test: Cytotoxicity against rat L6 cells assessed as cell viability after 70 hrs by Alamar blue assay; assay type: cell-based; details: L6, 70 h
Liver [3] = test: Half life in mouse liver microsomes by UV-HPLC analysis; assay type: ADME, Microsome; in short: as §1
[4] = tested on: Trypanosoma brucei brucei; test: Antitrypanosomal activity against Trypanosoma brucei brucei GVR35 infected in NMRI mouse assessed as mouse survival at 100 mg/kg, po administered on day 21 post infection for 5 days measured up to 180 days; assay type: functional
In short: (§2)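 Oral dosing in the T. b. brucei GVR35 second-stage (CNS) mouse model, daily for 5 or 10 days. Cure means survival for more than 180 days after infection with no parasitemia relapse. Mean survival days are computed across mice with and without relapse.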

[5] = tested on: Trypanosoma brucei brucei; test: Antitrypanosomal activity against Trypanosoma brucei brucei GVR35 infected in NMRI mouse assessed as cured animal at 100 mg/kg, po administered on day 21 post infection for 5 days measured up to 180 days; assay type: functional, organism-based; design: dose 100 mg/kg
In short: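 Second-stage CNS model, oral dosing. A cure is survival beyond 180 days after infection without parasitemia relapse. Mean survival days are computed from mice with and without relapse. Reference diamidine control given once at 40 mg/kg ip.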

Liver [6] = test: Half life in Swiss Webster mouse liver S9 fraction by UV-HPLC analysis; assay type: ADME, subcellular
Plasmodium falciparum [7] = test: Potency index, ratio of pentamidine IC50 to compound IC50 for Plasmodium falciparum K1; assay type: functional
[8] = tested on: Trypanosoma brucei rhodesiense; test: Antitrypanosomal activity against Trypanosoma brucei rhodesiense STIB900 infected in NMRI mouse assessed as mouse survival at 5 mg/kg, ip administered on day 3 post infection for 4 days measured up to 60 days; assay type: functional; details: route intraperitoneal
[9] = tested on: Trypanosoma brucei rhodesiense; test: Antitrypanosomal activity against Trypanosoma brucei rhodesiense STIB900 infected in NMRI mouse assessed as cured animal at 10 mg/kg, ip administered on day 3 post infection for 4 days measured up to 60 days; assay type: functional, organism-based; design: dose 10 mg/kg
In short: (§3)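 Acute-stage mouse model: compound dosed daily for 4 days. A cure is a mouse surviving parasite-free for 60 days. Average days of survival also recorded.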

[10] = tested on: Trypanosoma brucei rhodesiense; test: Antitrypanosomal activity against Trypanosoma brucei rhodesiense STIB900 infected in NMRI mouse assessed as cured animal at 5 mg/kg, ip administered on day 3 post infection for 4 days measured up to 60 days; assay type: functional, organism-based; design: dose 5 mg/kg; in short: as §3
[11] = tested on: Trypanosoma brucei rhodesiense; test: Antitrypanosomal activity against Trypanosoma brucei rhodesiense STIB900 infected in NMRI mouse assessed as mouse survival at 20 mg/kg, ip administered on day 3 post infection for 4 days measured up to 60 days; assay type: functional; details: route intraperitoneal
[12] = tested on: Trypanosoma brucei rhodesiense; test: Antitrypanosomal activity against Trypanosoma brucei rhodesiense STIB900 infected in NMRI mouse assessed as cured animal at 20 mg/kg, ip administered on day 3 post infection for 4 days measured up to 60 days; assay type: functional, organism-based; design: dose 20 mg/kg; in short: as §3
[13] = tested on: Trypanosoma brucei rhodesiense; test: Antitrypanosomal activity against Trypanosoma brucei rhodesiense STIB900 infected in NMRI mouse assessed as cured animal at 100 mg/kg, ip administered on day 3 post infection for 4 days measured up to 60 days; assay type: functional, organism-based; design: dose 100 mg/kg; in short: as §3
[14] = tested on: Trypanosoma brucei rhodesiense; test: Antitrypanosomal activity against Trypanosoma brucei rhodesiense STIB900 infected in NMRI mouse assessed as mouse survival at 100 mg/kg, ip administered on day 3 post infection for 4 days measured up to 60 days; assay type: functional; details: route intraperitoneal
[15] = tested on: Trypanosoma brucei brucei; test: Antitrypanosomal activity against Trypanosoma brucei brucei GVR35 infected in NMRI mouse assessed as mouse survival at 100 mg/kg, po administered on day 21 post infection for 10 days measured up to 180 days; assay type: functional; in short: as §2

SMILES | IC50 (Plasmodium falciparum [1]) [µM] | IC50 [2] [µM] | IC50 (L6) [µM] | Survival [8] [days] | also measured
CO/N=C(\N)c1ccc(-c2cncc(-c3ccc(/C(N)=N\OC)cc3)n2)nc1 | 5.6 | 25.3 | > 180 | – | t1/2 (Liver microsomes): 7.6 min; t1/2 (Liver [3]): 210 min
CO/N=C(\N)c1ccc(-c2ccc(-c3ccc(/C(N)=N/OC)cn3)o2)cc1 | – | – | – | – | MSD [4]: >180 days; Activity [5]: Active
N/C(=N\O)c1ccc(-c2cncc(-c3ccc(/C(N)=N/O)cn3)n2)cc1 | 8.4 | 7.78 | 24.6 | – | t1/2 (Liver [6]): 30 min
N=C(N)c1ccc(-c2cncc(-c3ccc(C(=N)N)cc3)n2)cc1 | 0.01 | 0.0058 | 80.8 | >53.5 | Ratio IC50 (Plasmodium falciparum [7]): 5
CONC(=N)c1ccc(-c2ccc(-c3ccc(C(=N)NOC)cc3)o2)cc1 [PAFURAMIDINE] | – | – | – | – | Activity [9]: Active; MSD [4]: >167.8 days; t1/2 (Liver microsomes): 6.8 min; t1/2 (Liver [3]): 150 min
N=C(N)c1ccc(-c2cncc(-c3ccc(C(=N)N)cn3)n2)nc1 | 0.031 | 0.037 | 139 | >53.75 | –
CO/N=C(\N)c1ccc(-c2cncc(-c3ccc(/C(N)=N\OC)cc3)n2)cn1 | 0.453 | 194 | > 185 | – | t1/2 (Liver microsomes): 6.5 min; t1/2 (Liver [3]): 35 min
N=C(N)c1ccc(-c2cncc(-c3ccc(C(=N)N)nc3)n2)cn1 | 0.085 | 0.0048 | 24.4 | >36.5 | –
N=C(N)c1ccc(-c2cncc(-c3ccc(C(=N)N)cc3F)n2)c(F)c1 | – | 0.027 | 29.8 | >41 | Activity [10]: inactive
N=C(N)c1ccc(-c2cnc(-c3ccc(C(=N)N)cc3)cn2)cc1 | – | – | – | 36.5 | Activity [10]: inactive
CO/N=C(\N)c1ccc(-c2cncc(-c3ccc(/C(N)=N\OC)nc3)n2)cn1 | 0.328 | 7.87 | > 212 | – | t1/2 (Liver microsomes): 14 min; t1/2 (Liver [3]): 59 min
N=C(N)c1ccc(-c2cncc(-c3ccc(C(=N)N)nc3)n2)cc1 | 0.01 | 0.006 | 34.1 | >60 | –
Cc1cc(C(=N)N)ccc1-c1cncc(-c2ccc(C(=N)N)cc2C)n1 | 0.323 | 0.462 | 117 | – | –
CO/N=C(\N)c1ccc(-c2ccc(-c3ccc(/C(N)=N/OC)cn3)o2)nc1 | – | – | – | – | MSD [4]: >180 days; Activity [5]: Active
N=C(N)c1ccc(-c2ccc(-c3ccc(C(=N)N)cc3)o2)cc1 [FURAMIDINE] | – | – | – | >46 | Survival [11]: >57.75 days
N=C(N)c1ccc(-c2ccc(-c3ccc(C(=N)N)cn3)o2)nc1 | – | – | 83 | >49.5 | Activity [12]: Active; Survival [11]: >60 days
N/C(=N\O)c1ccc(-c2cncc(-c3ccc(/C(N)=N\O)nc3)n2)cn1 | 0.785 | 95.4 | > 190 | – | MSD [4]: 95.2 days; t1/2 (Liver [6]): 51 min; Activity [5]: inactive
CO/N=C(\N)c1ccc(-c2cncc(-c3ccc(/C(N)=N\OC)cn3)n2)nc1 | 7.39 | 120 | 20.1 | – | MSD [4]: 67.2 days; Activity [5]: inactive; t1/2 (Liver microsomes): 70 min; t1/2 (Liver [3]): 200 min
N/C(=N\O)c1ccc(-c2cncc(-c3ccc(/C(N)=N/O)cc3)n2)cc1 | 0.87 | 7.95 | 2.9 | – | Activity [9]: inactive; MSD [4]: 69 days; t1/2 (Liver [6]): 1.9 min; Activity [5]: inactive
N=C(N)c1ccc(-c2ccc(-c3ccc(C(=N)N)cn3)o2)cc1 | – | – | – | >54.5 | Activity [12]: Active; Survival [11]: >60 days
N/C(=N\O)c1ccc(-c2cncc(-c3ccc(/C(N)=N/O)cn3)n2)nc1 | 7.01 | 90.6 | > 196 | – | t1/2 (Liver [6]): 20 min
N/C(=N\O)c1ccc(-c2cncc(-c3ccc(/C(N)=N/O)nc3)n2)cc1 | 0.453 | 10.8 | 5 | – | t1/2 (Liver [6]): 36 min
N=C(NO)c1ccc(-c2ccc(-c3ccc(/C(N)=N\O)cc3)o2)cc1 | – | – | – | – | Activity [13]: inactive; t1/2 (Liver [6]): 29 min; Survival [14]: 50 days
N=C(N)c1ccc(-c2cncc(-c3ccc(C(=N)N)cn3)n2)cc1 | 0.052 | 0.014 | 117 | >60 | Activity [10]: Active
CO/N=C(\N)c1ccc(-c2cncc(-c3ccc(/C(N)=N\OC)cc3)n2)cc1 | 0.41 | 18.9 | 58.7 | – | MSD [4]: >173.8 days; t1/2 (Liver microsomes): 8.6 min; MSD [15]: >180 days; t1/2 (Liver [3]): 26 min

Reference: ChEMBL document CHEMBL2440077, “Synthesis and antiprotozoal activity of dicationic 2,6-diphenylpyrazines and aza-analogues” (Bioorg Med Chem, 2013)
